Test results from ChEMBL document CHEMBL1811752, “Synthesis and pharmacological characterization of bicyclic triple reuptake inhibitor 3-aryl octahydrocyclopenta[c]pyrrole analogues” (J Med Chem, 2011).

Assays:
[1] = biological target: Sodium-dependent serotonin transporter (Homo sapiens, UniProt P31645); assay: Inhibition of serotonin reuptake at SERT expressed in HEK293 cells; format: cell-based
[2] = biological target: Sodium-dependent dopamine transporter (Homo sapiens, UniProt Q01959); assay: Inhibition of dopamine reuptake at DAT expressed in CHO-K1 cells; format: cell-based
Chain of Sodium-dependent dopamine transporter (Q01959 whole entry): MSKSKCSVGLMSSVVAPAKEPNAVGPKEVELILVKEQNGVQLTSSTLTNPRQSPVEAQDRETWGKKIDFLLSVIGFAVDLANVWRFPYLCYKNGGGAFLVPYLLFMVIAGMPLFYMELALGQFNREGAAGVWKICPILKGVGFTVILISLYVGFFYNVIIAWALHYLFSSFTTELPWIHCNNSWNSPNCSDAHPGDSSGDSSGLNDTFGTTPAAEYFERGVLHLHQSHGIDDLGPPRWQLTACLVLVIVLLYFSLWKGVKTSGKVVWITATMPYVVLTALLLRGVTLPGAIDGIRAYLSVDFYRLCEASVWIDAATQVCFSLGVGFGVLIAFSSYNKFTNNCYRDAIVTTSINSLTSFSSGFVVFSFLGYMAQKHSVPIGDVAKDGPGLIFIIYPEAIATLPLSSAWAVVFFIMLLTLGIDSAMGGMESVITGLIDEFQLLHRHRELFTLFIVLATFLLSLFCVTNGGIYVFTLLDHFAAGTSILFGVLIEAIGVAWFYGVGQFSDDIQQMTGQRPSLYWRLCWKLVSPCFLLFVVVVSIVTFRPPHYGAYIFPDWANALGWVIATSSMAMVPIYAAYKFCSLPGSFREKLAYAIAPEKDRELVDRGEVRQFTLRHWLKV

[3] = biological target: Sodium-dependent noradrenaline transporter (Homo sapiens, UniProt P23975); assay: Inhibition of norepinephrine reuptake at NET expressed in MDCK cells; format: cell-based
Chain of Sodium-dependent noradrenaline transporter (P23975 whole entry): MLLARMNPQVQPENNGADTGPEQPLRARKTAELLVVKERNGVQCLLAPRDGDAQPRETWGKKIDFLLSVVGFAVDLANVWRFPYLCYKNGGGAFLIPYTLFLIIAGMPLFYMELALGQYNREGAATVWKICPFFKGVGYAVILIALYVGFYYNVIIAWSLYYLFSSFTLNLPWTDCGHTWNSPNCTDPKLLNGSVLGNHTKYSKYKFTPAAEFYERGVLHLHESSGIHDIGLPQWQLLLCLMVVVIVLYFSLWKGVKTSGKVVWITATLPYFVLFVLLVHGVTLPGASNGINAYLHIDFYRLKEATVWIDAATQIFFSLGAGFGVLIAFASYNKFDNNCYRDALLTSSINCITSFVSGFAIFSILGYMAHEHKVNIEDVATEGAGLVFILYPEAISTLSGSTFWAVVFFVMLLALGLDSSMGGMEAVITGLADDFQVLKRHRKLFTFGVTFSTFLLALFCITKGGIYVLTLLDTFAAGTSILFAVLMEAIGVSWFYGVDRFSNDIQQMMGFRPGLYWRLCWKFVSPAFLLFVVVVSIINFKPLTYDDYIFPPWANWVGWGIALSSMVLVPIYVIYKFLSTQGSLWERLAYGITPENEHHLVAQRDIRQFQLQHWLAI

[4] = Half life in mouse liver microsomes at 3 uM by LC-MS/MS analysis; format: ADME, Microsome
Procedure, shortened: (§1)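 Human or mouse liver microsomes (0.5 mg/mL) incubated with 3 μM compound at 37 °C. Reaction started with NADPH and stopped with methanol containing internal standard. Loss of compound followed over 45 min by LC-MS/MS. Peak area ratio to internal standard plotted against time and the slope of the line taken.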

Cytochrome P450 2D6 = Cytochrome P450 2D6 (Homo sapiens, UniProt P10635); assay: Inhibition of CYP2D6 in human liver microsomes by LC-MS/MS analysis; format: ADME, Microsome
Chain of Cytochrome P450 2D6 (P10635 whole entry, canonical isoform): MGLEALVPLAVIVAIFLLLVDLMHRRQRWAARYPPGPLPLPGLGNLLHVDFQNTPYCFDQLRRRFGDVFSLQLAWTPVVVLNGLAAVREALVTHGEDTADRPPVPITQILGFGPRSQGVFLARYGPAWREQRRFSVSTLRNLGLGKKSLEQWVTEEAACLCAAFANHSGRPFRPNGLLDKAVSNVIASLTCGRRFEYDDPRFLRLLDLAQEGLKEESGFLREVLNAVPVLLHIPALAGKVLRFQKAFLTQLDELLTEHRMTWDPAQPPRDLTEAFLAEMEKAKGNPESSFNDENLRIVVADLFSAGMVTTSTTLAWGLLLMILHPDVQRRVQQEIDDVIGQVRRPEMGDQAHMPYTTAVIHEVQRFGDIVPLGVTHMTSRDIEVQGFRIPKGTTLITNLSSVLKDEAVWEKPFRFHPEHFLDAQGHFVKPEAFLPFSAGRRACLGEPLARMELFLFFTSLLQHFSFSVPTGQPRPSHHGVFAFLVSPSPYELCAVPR
Procedure, shortened: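 Human liver microsomes incubated with isoform-specific substrates and compound, typically 0.1–25 μM. Metabolite formation read by LC-MS/MS, […]. IC50 calculated from the decrease in metabolite formation relative to vehicle control.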

[5] = Half life in human liver microsomes at 3 uM by LC-MS/MS analysis; format: ADME, Microsome; procedure, shortened: as §1

Chain of Sodium-dependent serotonin transporter (P31645 whole entry): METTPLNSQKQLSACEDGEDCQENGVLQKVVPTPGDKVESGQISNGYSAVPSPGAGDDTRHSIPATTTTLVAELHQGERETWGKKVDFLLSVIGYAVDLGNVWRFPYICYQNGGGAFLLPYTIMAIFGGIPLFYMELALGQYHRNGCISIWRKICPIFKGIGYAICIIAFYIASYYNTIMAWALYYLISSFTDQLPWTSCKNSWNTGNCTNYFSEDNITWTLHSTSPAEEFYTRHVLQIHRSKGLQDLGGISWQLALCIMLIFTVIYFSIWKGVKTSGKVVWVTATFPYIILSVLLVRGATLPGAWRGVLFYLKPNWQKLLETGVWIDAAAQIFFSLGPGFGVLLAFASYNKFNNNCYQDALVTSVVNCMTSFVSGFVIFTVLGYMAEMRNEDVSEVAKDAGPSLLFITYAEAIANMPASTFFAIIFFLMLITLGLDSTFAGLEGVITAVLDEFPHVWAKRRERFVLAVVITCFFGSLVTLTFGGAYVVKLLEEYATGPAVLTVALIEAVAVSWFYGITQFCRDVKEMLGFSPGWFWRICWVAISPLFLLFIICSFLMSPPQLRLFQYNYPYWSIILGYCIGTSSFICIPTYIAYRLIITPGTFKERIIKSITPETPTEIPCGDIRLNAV

Structure (SMILES): COc1ccc([C@]23CCC[C@H]2CN(C)C3)cc1 (racemic)
- IC50 [1]: 4.47 nM
- IC50 [2]: > 10000 nM
- IC50 [3]: > 10000 nM

Structure (SMILES): COc1ccc([C@]23CCCC[C@H]2CN(C)C3)cc1OC (racemic)
- IC50 [1]: 34.7 nM
- IC50 [2]: 9770 nM
- IC50 [3]: 5890 nM

Structure (SMILES): CN1C[C@H]2CCC[C@@]2(c2ccc3ccccc3c2)C1
- half-life at 3 µM [4]: 18 min
- IC50 [1]: 14.5 nM
- IC50 [2]: 28.8 nM
- IC50 (Cytochrome P450 2D6): 12800 nM
- IC50 [3]: 191 nM
- half-life at 3 µM [5]: 19 min

Structure (SMILES): Clc1ccc(C[C@@]23CCCC[C@@H]2CNC3)cc1Cl
- half-life at 3 µM [4]: > 300 min
- IC50 [1]: 49 nM
- IC50 [2]: 158 nM
- IC50 (Cytochrome P450 2D6): < 50 nM
- IC50 [3]: 2950 nM
- half-life at 3 µM [5]: > 300 min

Structure (SMILES): Clc1ccc([C@]23CCCC[C@@H]2CNC3)cc1Cl (racemic; 19b)
- IC50 [1]: 1910 nM
- IC50 [2]: 457 nM
- IC50 [3]: 2140 nM

Structure (SMILES): CN1C[C@H]2CCCC[C@@]2(c2ccc3ccccc3c2)C1
- half-life at 3 µM [4]: 7 min
- IC50 [1]: 12.6 nM
- IC50 [2]: 61.7 nM
- IC50 (Cytochrome P450 2D6): 13600 nM
- IC50 [3]: 537 nM
- half-life at 3 µM [5]: 17 min

Structure (SMILES): Clc1ccc([C@]23CCCC[C@@H]2CNC3)cc1Cl (racemic; 19a)
- IC50 [1]: 1820 nM
- IC50 [2]: 1020 nM
- IC50 [3]: 6030 nM

Structure (SMILES): CN1C[C@@H]2CCCC[C@]2(c2ccc(F)c(F)c2)C1 (racemic)
- IC50 [1]: 1230 nM
- IC50 [2]: 417 nM
- IC50 [3]: 2340 nM

Structure (SMILES): CN1C[C@@H]2CCCC[C@]2(Cc2ccc(Cl)c(Cl)c2)C1 (stereo in doubt)
- IC50 [1]: 339 nM
- IC50 [2]: 490 nM
- IC50 [3]: 4470 nM

Structure (SMILES): CN1C[C@@H]2CCCC[C@]2(c2ccc(Cl)cc2Cl)C1 (racemic)
- IC50 [1]: 347 nM
- IC50 [2]: 1290 nM
- IC50 [3]: 912 nM

Structure (SMILES): CN1C[C@@H]2CCCC[C@]2(c2cccc3ccccc23)C1 (racemic)
- IC50 [1]: 162 nM
- IC50 [2]: 1320 nM
- IC50 [3]: 417 nM

Structure (SMILES): CN1C[C@H]2CCCC[C@@]2(c2cccc3ccccc23)C1
- IC50 [1]: 33.1 nM
- IC50 [2]: 2450 nM
- IC50 [3]: 204 nM

Structure (SMILES): CN1C[C@@H]2CCC[C@]2(c2ccc3ccccc3c2)C1 (racemic)
- IC50 [1]: 3.55 nM
- IC50 [2]: 100 nM
- IC50 [3]: 468 nM

Structure (SMILES): COc1cccc([C@]23CCCC[C@H]2CN(C)C3)c1 (racemic)
- IC50 [1]: 148 nM
- IC50 [2]: 3390 nM
- IC50 [3]: 2450 nM

Structure (SMILES): CN1C[C@@H]2CCC[C@]2(c2ccc(F)c(F)c2)C1 (racemic)
- IC50 [1]: 1100 nM
- IC50 [2]: 2820 nM
- IC50 [3]: 6460 nM

Structure (SMILES): CN1C[C@@H]2CCC[C@]2(c2ccc(Cl)c(Cl)c2)C1 (racemic)
- IC50 [1]: 8.91 nM
- IC50 [2]: 67.6 nM
- IC50 [3]: 24 nM

Structure (SMILES): CN1C[C@H]2CCCC[C@@]2(Cc2ccc(Cl)c(Cl)c2)C1 (stereo in doubt)
- half-life at 3 µM [4]: 25 min
- IC50 [1]: 5.5 nM
- IC50 [2]: 479 nM
- IC50 (Cytochrome P450 2D6): < 50 nM
- IC50 [3]: 3800 nM
- half-life at 3 µM [5]: 121 min

Structure (SMILES): CN1C[C@@H]2CCC[C@]2(c2cc(Cl)cc(Cl)c2)C1 (racemic)
- IC50 [1]: 331 nM
- IC50 [2]: 9770 nM
- IC50 [3]: 4270 nM

Structure (SMILES): CN1C[C@@H]2CCCC[C@]2(c2ccccc2)C1 (racemic)
- IC50 [1]: 724 nM
- IC50 [2]: 1580 nM
- IC50 [3]: 562 nM

Structure (SMILES): CN1C[C@@H]2CCCC[C@]2(c2ccc3ccccc3c2)C1 (racemic)
- IC50 [1]: 4.79 nM
- IC50 [2]: 20.4 nM
- IC50 [3]: 537 nM

Structure (SMILES): Clc1ccc(C[C@]23CCCC[C@H]2CNC3)cc1Cl
- IC50 [1]: 661 nM
- IC50 [2]: 501 nM
- IC50 [3]: 5370 nM

Structure (SMILES): COc1cccc([C@]23CCC[C@H]2CN(C)C3)c1 (racemic)
- IC50 [1]: 692 nM
- IC50 [2]: > 10000 nM
- IC50 [3]: > 10000 nM

Structure (SMILES): Clc1ccc([C@]23CCCC[C@H]2CNC3)cc1Cl (racemic)
- IC50 [1]: 115 nM
- IC50 [2]: 204 nM
- IC50 [3]: 112 nM

Structure (SMILES): COc1ccc([C@]23CCCC[C@H]2CN(C)C3)cc1 (racemic)
- IC50 [1]: 129 nM
- IC50 [2]: 1000 nM
- IC50 [3]: 14100 nM

Structure (SMILES): CN1C[C@@H]2CCCC[C@]2(c2cccc3ccccc23)C1
- IC50 [1]: 977 nM
- IC50 [2]: 3310 nM
- IC50 [3]: > 10000 nM
